Common to all, as to type: functional
Test [1] relates to Hepatocyte. Description: Hepatoprotective activity against mouse hepatocytes assessed as inhibition of D-galactosamine/TNFalpha-induced cell death at 100 uM after 18 hrs by MTT assay. Put shortly: (§1)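 Primary cultured mouse hepatocytes in Williams' E medium with 10% calf serum, penicillin G, streptomycin, 100 µM dexamethasone and 50 ng/mL insulin, seeded at 10^5 cells/well and preincubated 2 h. The medium was then replaced with fresh medium holding 0.5 mM D-GalN plus test sample.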

In test [2] the test system is Hepatocyte. Description: Hepatoprotective activity against mouse hepatocytes assessed as inhibition of D-galactosamine/TNFalpha-induced cell death at 200 uM after 18 hrs by MTT assay. The procedure, abridged: as §1
Test [3] deals with Hepatocyte. Kind of test: Hepatoprotective activity against mouse hepatocytes assessed as inhibition of D-galactosamine/TNFalpha-induced cell death at 50 uM after 18 hrs by MTT assay. Put shortly:
as §1

Test [4] relates to Hepatocyte. Description: Hepatoprotective activity against mouse hepatocytes assessed as inhibition of D-galactosamine/TNFalpha-induced cell death at 25 uM after 18 hrs by MTT assay. Put shortly:
as §1

Calls of active or inactive are those of the source. The calls are words filed in the database; no cut-off is given here.

Turning to `CC1=C(C)[C@H]2C3=CC[C@@H]4[C@@]5(C)C[C@@H](O)[C@H](O)[C@@](C)(CO)[C@@H]5CC[C@@]4(C)[C@]3(C)CC[C@@]2(C(=O)O[C@@H]2O[C@H](CO)[C@@H](O)[C@H](O)[C@H]2O)CC1`, the inhibition at 100 µM in the test on Hepatocyte [1] worked out at 25%. The inhibition at 200 µM in the test on Hepatocyte [2] was determined as 15%. Besides, the inhibition at 50 µM in the test with Hepatocyte [3] was found to be 8.3%.

Consider `C[C@H]1[C@H](C)CC[C@]2(C(=O)O[C@@H]3O[C@H](CO)[C@@H](O)[C@H](O)[C@H]3O)CC[C@]3(C)C(=CC[C@@H]4[C@@]5(C)C[C@@H](O)[C@H](O)[C@@](C)(CO)[C@@H]5CC[C@]43C)[C@H]12`, for which the result with Hepatocyte [4], in the test with Hepatocyte [1], with Hepatocyte [2] and in the test with Hepatocyte [3] was inactive.

Consider `Oc1cc(O)c2c(c1)O[C@H](c1ccc(O)c(O)c1)[C@H](O)C2` [(-)-EPICATECHIN], for which the inhibition at 100 µM in the test on Hepatocyte [1] was 58.1%. Also, the inhibition at 200 µM with Hepatocyte [2] turned out to be 98.9%. The inhibition at 50 µM in the test on Hepatocyte [3] worked out at 38%.

Turning to `CC1(C)CC[C@]2(C(=O)O)CC[C@]3(C)C(=CC[C@@H]4[C@@]5(C)C[C@@H](O)[C@H](O)[C@@](C)(CO)[C@@H]5CC[C@]43C)[C@@H]2[C@@H]1O` [ARJUNGENIN], in the test with Hepatocyte [1], the inhibition at 100 µM came to 37%. In addition, the inhibition at 200 µM in the test on Hepatocyte [2] stood at 46.2%. For the same compound, the inhibition at 50 µM in the test on Hepatocyte [3] is 31.8%.

For `CC1(C)CC[C@]2(C(=O)O[C@@H]3O[C@H](CO)[C@@H](O)[C@H](O)[C@H]3O)CC[C@]3(C)C(=CC[C@@H]4[C@@]5(C)C[C@@H](O)[C@H](O)[C@@](C)(CO)[C@@H]5CC[C@]43C)[C@@H]2[C@@H]1O` [ARJUNGLUCOSIDE I], the inhibition at 100 µM in the test on Hepatocyte [1] was determined as 31.5%. In addition, the inhibition at 200 µM in the test with Hepatocyte [2] stood at 32.7%. Besides, the inhibition at 50 µM in the test with Hepatocyte [3] turned out to be 10.1%.

In the case of `Oc1cc(O)c2c(c1)O[C@H](c1cc(O)c(O)c(O)c1)[C@@H](O)C2` [GALLOCATECHIN], the inhibition at 100 µM with Hepatocyte [1] came out at 30.3%. For the same compound, in the test with Hepatocyte [2], the inhibition at 200 µM is 33.5%. Moreover, the inhibition at 50 µM in the test on Hepatocyte [3] was 19.7%.

Regarding `C[C@@]1(CO)CC[C@]2(C(=O)O[C@@H]3O[C@H](CO)[C@@H](O)[C@H](O)[C@H]3O)CC[C@]3(C)C(=CC[C@@H]4[C@@]5(C)C[C@@H](O)[C@H](O)[C@@](C)(CO)[C@@H]5CC[C@]43C)[C@@H]2C1` [QUADRANOSIDE III], the inhibition at 25 µM in the test on Hepatocyte [4] was found to be 15.1%. In the test on Hepatocyte [1], the inhibition at 100 µM is 17.8%. For the same compound, the inhibition at 200 µM with Hepatocyte [2] is 35.5%. Moreover, in the test with Hepatocyte [3], the inhibition at 50 µM was found to be 8%.

As to `C=C(C)[C@@H]1CC[C@]2(C(=O)O[C@@H]3O[C@H](CO)[C@@H](O)[C@H](O)[C@H]3O)CC[C@]3(C)[C@H](CC[C@@H]4[C@@]5(C)C[C@@H](O)[C@H](O)[C@@](C)(CO)[C@@H]5[C@H](O)C[C@]43C)[C@@H]12` [QUADRANOSIDE II], in the test on Hepatocyte [4], the inhibition at 25 µM was found to be 32%. In addition, in the test on Hepatocyte [1], the inhibition at 100 µM is 46.1%. Also, the inhibition at 200 µM in the test with Hepatocyte [2] stood at 83.6%. The inhibition at 50 µM in the test with Hepatocyte [3] amounted to 40.9%.

With `C=C(C)[C@@H]1CC[C@]2(C(=O)O[C@@H]3O[C@H](CO)[C@@H](O)[C@H](O)[C@H]3O)CC[C@]3(C)[C@H](CC[C@@H]4[C@@]5(C)C[C@@H](O)[C@H](O)C(C)(C)[C@@H]5[C@H](O)C[C@]43C)[C@@H]12` [QUADRANOSIDE I], the inhibition at 25 µM in the test with Hepatocyte [4] was 6.3%. The inhibition at 100 µM in the test with Hepatocyte [1] was 29.7%. For the same compound, the inhibition at 200 µM in the test on Hepatocyte [2] was determined as 71.2%. For the same compound, the inhibition at 50 µM in the test with Hepatocyte [3] was 37.6%.

With `CC1=C2C3=CC[C@@H]4[C@@]5(C)C[C@@H](O)[C@H](O)[C@@](C)(CO)[C@@H]5[C@H](O)C[C@@]4(C)[C@]3(C)CC[C@@]2(C(=O)O[C@@H]2O[C@H](CO)[C@@H](O)[C@H](O)[C@H]2O)CC[C@H]1C` [QUADRANOSIDE V], in the test on Hepatocyte [4], the inhibition at 25 µM stood at 59.3%. The inhibition at 100 µM with Hepatocyte [1] was 77.7%. Moreover, the inhibition at 200 µM in the test with Hepatocyte [2] worked out at 80.1%. Moreover, in the test on Hepatocyte [3], the inhibition at 50 µM was 67.5%.

`COc1cc(C2Oc3cc([C@H]4Oc5cc(O)cc(O)c5C(=O)[C@@H]4O)ccc3OC2CO)ccc1O` (some centres undefined) [SILIBININ]: the inhibition at 25 µM with Hepatocyte [4] was found to be 38.1%. Also, the inhibition at 100 µM with Hepatocyte [1] was found to be 96.5%. Further, the inhibition at 200 µM with Hepatocyte [2] was 70.8%. Moreover, the inhibition at 50 µM in the test on Hepatocyte [3] was found to be 61.2%.

The record behind these values is ChEMBL document CHEMBL1154566, “Quadranosides I-V, new triterpene glucosides from the seeds of Combretum quadrangulare” (2000).
